From ChEMBL document CHEMBL4130609, “Nitrobenzoyl Sesquiterpenoids with Cytotoxic Activities from a Marine-Derived Aspergillus ochraceus Fungus” (J Nat Prod, 2018)

Tests used:
RAW264.7 [1] = experiment: Inhibition of LPS-induced NFkappaB (unknown origin) activation expressed in mouse RAW264.7 cells at 4 uM pretreated for 30 mins followed by LPS-stimulation after 8 hrs by luciferase reporter gene assay relative to control; format: cell-based; conditions: Homo sapiens
How it was run: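 RAW264.7 cells stably carrying an NF-κB luciferase reporter were pretreated with compounds for 30 min at 4, 2, 1 and 0.5 μM. They were then stimulated with 1 μg/mL LPS for 8 h. Luciferase activity was measured in triplicate. BAY11-7082 at 5 μM served as positive control.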

ACHN = experiment: Cytotoxicity against human ACHN cells after 72 hrs by CCK8 assay; format: functional, cell-based
How it was run: (§1)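 ACHN cells grown in MEM with 10% FBS; OS-RC-2 and 786-O cells grown in RPMI1640 with 10% FBS. Seeded at 400 to 800 cells/well and treated with a 9-point series from 100 down to 0.00153 μM, or solvent control, for 72 h. Viability read by CCK-8 absorbance at 450 nm in triplicate. IC50 taken from dose–response curves.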

OS-RC-2 = experiment: Cytotoxicity against human OS-RC2 cells after 72 hrs by CCK8 assay; format: functional, cell-based; conditions: OS-RC-2, 72 h; how it was run: as §1
786-0 [2] = experiment: Cytotoxicity against human 786-O cells after 72 hrs by CCK8 assay; format: functional, cell-based; conditions: 786-0, 72 h; how it was run: as §1
RAW264.7 [3] = experiment: Cytotoxicity against mouse RAW264.7 cells at 0.5 to 4 uM after 8 hrs by MTT assay; format: cell-based; conditions: raw264.7, 8 h
How it was run: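 Luciferase-reporter RAW264.7 cells received compounds at 4, 2, 1 and 0.5 μM for 30 min, then 1 μg/mL LPS for 8 h. Viability at these concentrations was assessed by MTT.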

786-0 [4] = experiment: Cell cycle arrest in human 786-O cells assessed as accumulation at G0/G1 phase at 1 uM after 24 hrs by propidium iodide staining based flow cytometric method (reference value: 42.07%); format: functional
786-0 [5] = experiment: Cell cycle arrest in human 786-O cells assessed as accumulation at S phase at 1 uM after 72 hrs by propidium iodide staining based flow cytometric method (reference value: 42.76%); format: functional
786-0 [6] = experiment: Induction of apoptosis in human 786-O cells assessed as necrotic cells at 1 uM after 72 hrs by Annexin-V-FITC/propidium iodide staining based flow cytometric method (reference value: 12.5%); format: functional
786-0 [7] = experiment: Induction of apoptosis in human 786-O cells assessed as late apoptotic cells at 2 uM after 72 hrs by Annexin-V-FITC/propidium iodide staining based flow cytometric method (reference value: 4.2%); format: functional
786-0 [8] = experiment: Induction of apoptosis in human 786-O cells assessed as early apoptotic cells at 1 uM after 72 hrs by Annexin-V-FITC/propidium iodide staining based flow cytometric method (reference value: 1.2%); format: functional
786-0 [9] = experiment: Cell cycle arrest in human 786-O cells assessed as accumulation at S phase at 2 uM after 72 hrs by propidium iodide staining based flow cytometric method (reference value: 42.76%); format: functional
786-0 [10] = experiment: Cell cycle arrest in human 786-O cells assessed as accumulation at S phase at 2 uM after 24 hrs by propidium iodide staining based flow cytometric method (reference value: 47.35%); format: functional
786-0 [11] = experiment: Cell cycle arrest in human 786-O cells assessed as accumulation at G0/G1 phase at 1 uM after 72 hrs by propidium iodide staining based flow cytometric method (reference value: 44.95%); format: functional
786-0 [12] = experiment: Cell cycle arrest in human 786-O cells assessed as accumulation at G0/G1 phase at 2 uM after 24 hrs by propidium iodide staining based flow cytometric method (reference value: 42.07%); format: functional
786-0 [13] = experiment: Cell cycle arrest in human 786-O cells assessed as accumulation at S phase at 1 uM after 24 hrs by propidium iodide staining based flow cytometric method (reference value: 47.35%); format: functional
786-0 [14] = experiment: Induction of apoptosis in human 786-O cells assessed as necrotic cells at 1 uM after 24 hrs by Annexin-V-FITC/propidium iodide staining based flow cytometric method (reference value: 10%); format: functional
786-0 [15] = experiment: Induction of apoptosis in human 786-O cells assessed as live cells at 1 uM after 24 hrs by Annexin-V-FITC/propidium iodide staining based flow cytometric method (reference value: 81.4%); format: functional
786-0 [16] = experiment: Induction of apoptosis in human 786-O cells assessed as necrotic cells at 2 uM after 24 hrs by Annexin-V-FITC/propidium iodide staining based flow cytometric method (reference value: 10%); format: functional
786-0 [17] = experiment: Induction of apoptosis in human 786-O cells assessed as late apoptotic cells at 1 uM after 24 hrs by Annexin-V-FITC/propidium iodide staining based flow cytometric method (reference value: 7%); format: functional
786-0 [18] = experiment: Induction of apoptosis in human 786-O cells assessed as early apoptotic cells at 1 uM after 24 hrs by Annexin-V-FITC/propidium iodide staining based flow cytometric method (reference value: 1.6%); format: functional
786-0 [19] = experiment: Cell cycle arrest in human 786-O cells assessed as accumulation at G0/G1 phase at 2 uM after 72 hrs by propidium iodide staining based flow cytometric method (reference value: 44.95%); format: functional
786-0 [20] = experiment: Induction of apoptosis in human 786-O cells assessed as late apoptotic cells at 2 uM after 24 hrs by Annexin-V-FITC/propidium iodide staining based flow cytometric method (reference value: 7%); format: functional
786-0 [21] = experiment: Cell cycle arrest in human 786-O cells assessed as accumulation at G2/M phase at 1 uM after 24 hrs by propidium iodide staining based flow cytometric method (reference value: 10.58%); format: functional
786-0 [22] = experiment: Induction of apoptosis in human 786-O cells assessed as late apoptotic cells at 1 uM after 72 hrs by Annexin-V-FITC/propidium iodide staining based flow cytometric method (reference value: 4.2%); format: functional
786-0 [23] = experiment: Cell cycle arrest in human 786-O cells assessed as accumulation at G2/M phase at 1 uM after 72 hrs by propidium iodide staining based flow cytometric method (reference value: 12.29%); format: functional
786-0 [24] = experiment: Induction of apoptosis in human 786-O cells assessed as live cells at 2 uM after 24 hrs by Annexin-V-FITC/propidium iodide staining based flow cytometric method (reference value: 81.4%); format: functional
786-0 [25] = experiment: Induction of apoptosis in human 786-O cells assessed as live cells at 1 uM after 72 hrs by Annexin-V-FITC/propidium iodide staining based flow cytometric method (reference value: 82.2%); format: functional
786-0 [26] = experiment: Induction of apoptosis in human 786-O cells assessed as necrotic cells at 2 uM after 72 hrs by Annexin-V-FITC/propidium iodide staining based flow cytometric method (reference value: 12.5%); format: functional
786-0 [27] = experiment: Induction of apoptosis in human 786-O cells assessed as early apoptotic cells at 2 uM after 72 hrs by Annexin-V-FITC/propidium iodide staining based flow cytometric method (reference value: 1.2%); format: functional
786-0 [28] = experiment: Induction of apoptosis in human 786-O cells assessed as early apoptotic cells at 2 uM after 24 hrs by Annexin-V-FITC/propidium iodide staining based flow cytometric method (reference value: 1.6%); format: functional
786-0 [29] = experiment: Cell cycle arrest in human 786-O cells assessed as accumulation at G2/M phase at 2 uM after 72 hrs by propidium iodide staining based flow cytometric method (reference value: 12.29%); format: functional
786-0 [30] = experiment: Induction of apoptosis in human 786-O cells assessed as live cells at 2 uM after 72 hrs by Annexin-V-FITC/propidium iodide staining based flow cytometric method (reference value: 82.2%); format: functional
786-0 [31] = experiment: Cell cycle arrest in human 786-O cells assessed as accumulation at G2/M phase at 2 uM after 24 hrs by propidium iodide staining based flow cytometric method (reference value: 10.58%); format: functional

SMILES: C[C@]1(COC(=O)c2ccc([N+](=O)[O-])cc2)CCC[C@]2(C)[C@H]3COC(=O)C3=C[C@@H](O)[C@@H]12
- inhibition (RAW264.7 [1]): 16%
- IC50 (ACHN): 30 µM
- IC50 (OS-RC-2): 23 µM
- IC50 (786-0 [2]): 24 µM
- Activity (RAW264.7 [3]): Non-Toxic

SMILES: CNC(=O)c1cc(Oc2ccc(NC(=O)Nc3ccc(Cl)c(C(F)(F)F)c3)cc2)ccn1 [SORAFENIB]
- IC50 (ACHN): 3.4 µM
- IC50 (OS-RC-2): 7 µM
- IC50 (786-0 [2]): 4.9 µM

SMILES: CO[C@H]1C2=C(COC2=O)[C@@]2(C)CCC[C@](C)(CO)[C@@H]2[C@@H]1O
- Activity (RAW264.7 [3]): Non-Toxic

SMILES: C[C@]1(COC(=O)c2ccc([N+](=O)[O-])cc2)CCC[C@@]2(C)[C@H]1[C@H](O)C=C1C(=O)OC[C@@]12O
- IC50 (ACHN): 11 µM
- IC50 (OS-RC-2): 8.2 µM
- IC50 (786-0 [2]): 4.3 µM

SMILES: CC(=O)OC[C@@]1(C)CCC[C@]2(C)[C@H]3COC(=O)C3=C[C@@H](OC(=O)c3ccc([N+](=O)[O-])cc3)[C@@H]12
- IC50 (ACHN): 13 µM
- IC50 (OS-RC-2): 11 µM
- IC50 (786-0 [2]): 14 µM
- Activity (RAW264.7 [3]): Non-Toxic

SMILES: C[C@]1(CO)CCC[C@]2(C)[C@H]3COC(=O)C3=C[C@@H](OC(=O)c3ccc([N+](=O)[O-])cc3)[C@@H]12
- IC50 (ACHN): 25 µM
- IC50 (OS-RC-2): 30 µM
- IC50 (786-0 [2]): 20 µM

SMILES: C[C@]1(CO)CCC[C@@]2(C)[C@H]1[C@H](OC(=O)c1ccc([N+](=O)[O-])cc1)C=C1C(=O)OC[C@@]12O
- IC50 (ACHN): 1.5 µM
- IC50 (OS-RC-2): 1.5 µM
- IC50 (786-0 [2]): 0.89 µM

SMILES: CC(=O)OC[C@@]1(C)CCC[C@@]2(C)[C@H]1[C@H](OC(=O)c1ccc([N+](=O)[O-])cc1)C=C1C(=O)OC[C@@]12O
- Activity (786-0 [4]): 38%
- Activity (786-0 [5]): 32.77%
- Activity (786-0 [6]): 18.6%
- Activity (786-0 [7]): 9.1%
- Activity (786-0 [8]): 1.7%
- Activity (786-0 [9]): 35.56%
- Activity (786-0 [10]): 49.91%
- IC50 (ACHN): 4.1 µM
- Activity (786-0 [11]): 54.16%
- Activity (786-0 [12]): 42.23%
- Activity (786-0 [13]): 47%
- Activity (786-0 [14]): 15.8%
- Activity (786-0 [15]): 78.6%
- Activity (786-0 [16]): 26%
- IC50 (OS-RC-2): 5.3 µM
- Activity (786-0 [17]): 4.3%
- Activity (786-0 [18]): 1.3%
- Activity (786-0 [19]): 51.06%
- IC50 (786-0 [2]): 2.3 µM
- Activity (786-0 [20]): 6.5%
- Activity (786-0 [21]): 8.53%
- Activity (RAW264.7 [3]): Non-Toxic
- Activity (786-0 [22]): 5%
- Activity (786-0 [23]): 13.06%
- Activity (786-0 [24]): 66.5%
- Activity (786-0 [25]): 74.7%
- Activity (786-0 [26]): 31.5%
- Activity (786-0 [27]): 1%
- Activity (786-0 [28]): 1.1%
- Activity (786-0 [29]): 13.38%
- Activity (786-0 [30]): 58.3%
- Activity (786-0 [31]): 7.86%
